Measured values from different studies.
Each line is one published result; the experiments were not run side by side.
Method: competition with immobilised ligand
JAK3 JH1: Tyrosine-protein kinase JAK3, JH1 (JAK3, Homo sapiens, UniProt P52333)
JAK3: Tyrosine-protein kinase JAK3 (JAK3, Homo sapiens, UniProt P52333)

With `Cc1noc([C@H]2C[C@@H](c3ccc(C(F)(F)F)cc3)CN(C(=O)N3CCS(=O)(=O)C3)C2)n1` the remaining binding was 100% (JAK3 JH1; cell-free assay; 1 µM).
For `O=C(c1ccc(Nc2ncc(Cl)c(-c3cc4ccccc4s3)n2)cc1)N1CCC(N2CCCC2)CC1`, the remaining binding was 0% (JAK3 JH1; binding; 1 µM).
`COC(=O)Nc1nc2ccc(C(=O)c3ccccc3)cc2[nH]1` gave a remaining binding of 29% (JAK3; cell-free assay; 10 µM).
`F[C@@H]1CCN(c2nccc(-c3cnn4ncccc34)n2)C1` gave a remaining binding of 100% (JAK3 JH1; cell-free assay; 1 µM).
`COc1ccc2cc(OCC3(C(=O)O)CN(C(=O)c4ccc(F)cc4)C3)ccc2c1` gave a remaining binding of 100% (JAK3 JH1; cell-free assay; 1 µM).
For `CN(CCCC(F)(F)F)c1nccc(-c2cnn3ncccc23)n1`, the remaining binding was 71% (JAK3 JH1; cell-free assay; 1 µM).
The remaining binding of `Nc1c(C(=O)NCc2ccc(C(=O)NCCCC3CCCCC3)cc2)cnn1-c1ccccc1` is reported as 100% (JAK3 JH1; cell-free assay; 0.1 µM).
With `COc1ncc2cc3ccccc3nc2c1C#N` the remaining binding was 63% (JAK3 JH1; cell-free assay; 5 µM).
The remaining binding of `NS(=O)(=O)c1cc(NC(=O)C2(c3ccccc3Cl)CC2)ccc1Oc1cccc(Cl)c1` is reported as 64% (JAK3 JH1; cell-free assay; 1 µM).
For `CNC(=O)[C@@H]1CC[C@@H](n2c(-c3ccc4cnccc4c3)nc3ccc(C(=O)NCc4cccc(C(N)=O)c4)cc32)C1`, the remaining binding was 100% (JAK3 JH1; binding; 1 µM).
For `CC(=O)N1CCC(c2ccc(C(=O)NC(=N)N)cc2C(F)(F)F)CC1`, the remaining binding was 100% (JAK3 JH1; cell-free assay; 1 µM).
`O=C(Nc1c[nH]nc1C(=O)NC1CCNCC1)c1cc(F)cc(F)c1` has a remaining binding of 100% (JAK3 JH1; binding; 1 µM).
With `C[C@@H]1CN(c2ccc3ncc(-c4ccc5[nH]nc(C6CC6)c5c4)n3n2)C[C@H](C)O1` the remaining binding was 76% (JAK3; binding; 50 nM).
With `COc1cnc(Nc2cccc(S(N)(=O)=O)c2)nc1N1CCN(c2ccccc2)C(=O)C1` the remaining binding was 16% (JAK3 JH1; binding; 1 µM).
`CC1CCCN1c1nccc(-c2cnn3ncccc23)n1` (stereo not shown) gave a remaining binding of 97% (JAK3 JH1; cell-free assay; 1 µM).
`N#CC1(c2ccccn2)CCN(Cc2cc(C(=O)N3CCCC3)c(=O)n3ccccc23)CC1` gave a remaining binding of 100% (JAK3 JH1; cell-free assay; 1 µM).
With `O=C(c1ccc(Nc2nccc(-c3cc4ccccc4s3)n2)cc1)N1CCC(N2CCCC2)CC1` the remaining binding was 0.4% (JAK3 JH1; binding; 1 µM).
`N[C@@H]1CCN(c2nccc(-c3cnn4ncccc34)n2)C1` has a remaining binding of 100% (JAK3 JH1; cell-free assay; 1 µM).
`O=C(NCCCN1CCOCC1)c1ccc(Nc2nccc(-c3cc4ccccc4s3)n2)cc1` gave a remaining binding of 6.4% (JAK3 JH1; binding; 1 µM).
`c1cncc(-c2cccc(Nc3nccc(NC4CCCCC4)n3)c2)c1` has a remaining binding of 6.4% (JAK3 JH1; binding; 10 µM).
The remaining binding of `C[C@@H](c1ccc(-n2cnc3c(N)ncnc32)cc1)N1CCc2nn(C)c(Cc3ccccc3)c2C1=O` is reported as 96% (JAK3 JH1; binding; 0.1 µM).
For `O=C(Nc1cccnn1)N1CCC(=Cc2cccc(Oc3ccc(C(F)(F)F)cn3)c2)CC1`, the remaining binding was 100% (JAK3 JH1; cell-free assay; 1 µM).
